What was measured:
Type in all cases: functional
[1] = tested on: NCI-H226; test: Growth inhibition of human NCI-H226 cells at 10 uM relative to control; conditions: values are per cent of control
Procedure, shortened: (§1)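 Single-dose preliminary screen in the NCI human cancer cell line panel, run by the NIH. Percent inhibition of cell line growth was calculated by comparison with untreated samples.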

[2] = tested on: SF-268; test: Growth inhibition of human SF268 cells at 10 uM relative to control; conditions: values are per cent of control; procedure, shortened: as §1
[3] = tested on: CCRF-CEM; test: Growth inhibition of human CCRF-CEM cells at 10 uM relative to control; conditions: values are per cent of control; procedure, shortened: as §1
[4] = tested on: NCI-H322M; test: Growth inhibition of human NCI-H322M cells at 10 uM relative to control; conditions: values are per cent of control; procedure, shortened: as §1
[5] = tested on: CAKI-1; test: Growth inhibition of human Caki1 cells at 10 uM relative to control; conditions: values are per cent of control; procedure, shortened: as §1
[6] = tested on: U-251; test: Growth inhibition of human U251 cells at 10 uM relative to control; conditions: values are per cent of control
Procedure, shortened: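 Single-dose NCI human tumour cell line screen, run by the NIH. Percent inhibition of cell line growth was calculated by comparison with untreated samples.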

[7] = tested on: KM12; test: Growth inhibition of human KM12 cells at 10 uM relative to control; conditions: values are per cent of control; procedure, shortened: as §1
[8] = tested on: MCF7; test: Growth inhibition of human MCF7 cells at 10 uM relative to control; conditions: values are per cent of control; procedure, shortened: as §1
[9] = tested on: OVCAR-3; test: Growth inhibition of human OVCAR-3 cells at 10 uM relative to control; conditions: values are per cent of control; procedure, shortened: as §1
[10] = tested on: MDA-MB-468; test: Growth inhibition of human MDA-MB-468 cells at 10 uM relative to control; conditions: values are per cent of control; procedure, shortened: as §1
[11] = tested on: ACHN; test: Growth inhibition of human ACHN cells at 10 uM relative to control; conditions: values are per cent of control; procedure, shortened: as §1
[12] = cells; conditions: Homo sapiens, Cancer cell lines
[13] = tested on: SK-MEL-28; test: Growth inhibition of human SK-MEL-28 cells at 10 uM relative to control; conditions: values are per cent of control; procedure, shortened: as §1
[14] = tested on: MDA-MB-435; test: Growth inhibition of human MDA-MB-435 cells at 10 uM relative to control; conditions: values are per cent of control; procedure, shortened: as §1
[15] = tested on: HL-60(TB); test: Growth inhibition of human HL-60(TB) cells at 10 uM relative to control; conditions: read-out: INH
Procedure, shortened: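 Single-dose cell line screen run by the NCI (NIH) in its human cancer cell line panel, which includes the leukemia line HL-60(TB). Percent growth inhibition was calculated by comparison with untreated samples.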

[16] = tested on: OVCAR-5; test: Growth inhibition of human OVCAR5 cells at 10 uM relative to control; conditions: values are per cent of control; procedure, shortened: as §1
[17] = tested on: LOX IMVI; test: Growth inhibition of human LOXIMVI cells at 10 uM relative to control; conditions: values are per cent of control; procedure, shortened: as §1
[18] = tested on: SK-OV-3; test: Growth inhibition of human SKOV3 cells at 10 uM relative to control; conditions: values are per cent of control; procedure, shortened: as §1
[19] = tested on: A549; test: Growth inhibition of human A549 cells at 10 uM relative to control; conditions: values are per cent of control; procedure, shortened: as §1
[20] = cells; conditions: Homo sapiens, Cancer cell lines; remark: listed apart in the source
[21] = tested on: IGROV-1; test: Growth inhibition of human IGROV1 cells at 10 uM relative to control; conditions: values are per cent of control; procedure, shortened: as §1
[22] = Growth inhibition of human Hs 578T cells at 10 uM relative to control; conditions: values are per cent of control; procedure, shortened: as §1
[23] = tested on: NCI/ADR-RES; test: Growth inhibition of human NCI/ADR-RES cells at 10 uM relative to control; conditions: values are per cent of control; procedure, shortened: as §1
[24] = tested on: PC-3; test: Growth inhibition of human PC3 cells at 10 uM relative to control; conditions: values are per cent of control; procedure, shortened: as §1
[25] = tested on: Leukemia cell; test: cells; conditions: Homo sapiens
[26] = tested on: 786-0; test: Growth inhibition of human 786-0 cells at 10 uM relative to control; conditions: values are per cent of control; procedure, shortened: as §1
[27] = tested on: SF-539; test: Growth inhibition of human SF539 cells at 10 uM relative to control; conditions: values are per cent of control; procedure, shortened: as §1
[28] = tested on: SN12C; test: Growth inhibition of human SN12C cells at 10 uM relative to control; conditions: values are per cent of control; procedure, shortened: as §1
[29] = tested on: COLO 205; test: Growth inhibition of human COLO205 cells at 10 uM relative to control; conditions: values are per cent of control; procedure, shortened: as §1
[30] = tested on: HCT-15; test: Growth inhibition of human HCT15 cells at 10 uM relative to control; conditions: values are per cent of control; procedure, shortened: as §1
[31] = cells; conditions: Homo sapiens, Cancer cell lines; remark: listed apart in the source

## O=C(/C=C/c1cn(CC(=O)c2ccccc2)nn1)NO
[1]
  growth, % of control at 10 µM: 89.4%
[2]
  growth, % of control at 10 µM: 71.9%
[3]
  growth, % of control at 10 µM: 48.6%
[4]
  growth, % of control at 10 µM: 41.3%
[5]
  growth, % of control at 10 µM: 63.9%
[6]
  growth, % of control at 10 µM: 76%
[7]
  growth, % of control at 10 µM: 78%
[8]
  growth, % of control at 10 µM: 77.8%
[9]
  growth, % of control at 10 µM: 57.7%
[10]
  growth, % of control at 10 µM: 64.6%
[11]
  growth, % of control at 10 µM: 82.5%
[12]
  growth percent at 10 µM: 78%
[13]
  growth, % of control at 10 µM: 82.2%
[14]
  growth, % of control at 10 µM: 23.3%
[15]
  growth, % of control at 10 µM: 258%
[16]
  growth, % of control at 10 µM: 65%
[17]
  growth, % of control at 10 µM: 88.3%
[18]
  growth, % of control at 10 µM: 81.9%
[19]
  growth, % of control at 10 µM: 54.1%
[20]
  inhibition at 10 µM: 65%
[21]
  growth, % of control at 10 µM: 64.2%
[22]
  growth, % of control at 10 µM: 211%
[23]
  growth, % of control at 10 µM: 14.8%
[24]
  growth, % of control at 10 µM: 57.8%
[25]
  inhibition at 10 µM: 104%
[26]
  growth, % of control at 10 µM: 39.9%
[27]
  growth, % of control at 10 µM: 86.4%
[28]
  growth, % of control at 10 µM: 86.2%
[29]
  growth, % of control at 10 µM: 105%
[30]
  growth, % of control at 10 µM: 117%
[31]
  inhibition at 10 µM: 53%

Source: ChEMBL document CHEMBL1140227, “Histone deacetylase inhibitors through click chemistry” (J Med Chem, 2008)
